ChEMBL document CHEMBL1166007, “Anti-AIDS agents 82: synthesis of seco-(3'R,4'R)-3',4'-di-O-(S)-camphanoyl-(+)-cis-khellactone (DCK) derivatives as novel anti-HIV agents” (Bioorg Med Chem, 2010)
Activity calls are given as the source filed them. No cut-off for these calls is given here.

What was measured:
[1] = test system: Human immunodeficiency virus 1; experiment: Antiviral activity against HIV1 3B infected in human MT2 cells assessed as inhibition of viral p24 antigen production after 6 days by ELISA; assay type: functional, organism-based; conditions: Human immunodeficiency virus 1, 3B, MT2, 144 h
Outline: (§1)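 Human T-cell MT-2 line kept with L-glutamine at 37 °C and 5% CO2. Compounds were dissolved in DMSO and screened at final 100, 20, 4 and 0.8 μg/mL, with a highest tested concentration of 20 μM. Medium was changed on days 1 and 4. Supernatant p24 was measured by antigen capture on day 6.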

[2] = Therapeutic index, ratio of IC50 for human MT2 cells to EC50 for HIV1 3B infected in human MT2 cells; assay type: cell-based; conditions: read-out: Ratio IC50/EC50
MT2 = experiment: Cytotoxicity against human MT2 cells after 6 days by XTT assay; assay type: cell-based; conditions: MT2, 144 h
MT4 = experiment: Cytotoxicity against human MT4 cells after 4 days by XTT assay; assay type: cell-based; conditions: MT4, 96 h
[3] = Therapeutic index, ratio of IC50 for human MT4 cells to EC50 for HIV1 NL4-3 infected in human MT4 cells; assay type: cell-based; conditions: read-out: Ratio IC50/EC50
Outline: (§2)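 HIV-1 NL4-3 or RTMDR (multi-RT inhibitor-resistant) virus infected MT-4 cells at MOI 0.001 in 96-well culture. On day 4 post-infection, culture supernatants were collected and p24 was measured by ELISA. TI = IC50/EC50. Values are averages of at least three separate experiments. Top tested concentration 20 μM.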

[4] = test system: Human immunodeficiency virus 1; experiment: Antiviral activity against HIV1 NL4-3 infected in human MT4 cells assessed as inhibition of viral p24 antigen production after 4 days by ELISA; assay type: functional, organism-based; conditions: Human immunodeficiency virus 1, NL4-3, MT4, 96 h; outline: as §2
[5] = test system: Human immunodeficiency virus 1; experiment: Antiviral activity against HIV1 3B infected in […] assessed as inhibition of viral p24 antigen production at 20 uM after 6 days by ELISA; assay type: functional, organism-based
Outline: as §1, with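 “μM. Wells received […] at 3 × 10^5 cells/mL plus HIV-1 IIIB inoculum of 125 TCID50.” for “μM.”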

[6] = test system: Human immunodeficiency virus; experiment: Antiviral activity against multi-RT inhibitor-resistant HIV infected in human MT4 cells assessed as inhibition of viral p24 antigen production after 4 days by ELISA; assay type: functional, organism-based; conditions: Human immunodeficiency virus 1, MT4, 96 h; outline: as §2
[7] = Therapeutic index, ratio of IC50 for human MT4 cells to EC50 for multi-RT inhibitor-resistant HIV infected in human MT4 cells; assay type: cell-based; conditions: read-out: Ratio IC50/EC50; outline: as §2

Row | SMILES | EC50 [1] | selectivity ratio [2] | IC50 (MT2) | IC50 (MT4) | selectivity ratio [3] | EC50 [4] | inhibition [5] | EC50 [6] | selectivity ratio [7]
1 | Cc1cc(=O)oc2c3c(ccc12)OC(C)(C)[C@H](OC(=O)[C@@]12CC[C@@](C)(C(=O)O1)C2(C)C)[C@@H]3OC(=O)[C@@]12CC[C@@](C)(C(=O)O1)C2(C)C | 0.126 µM | 301 | 39.2 µM | – | – | – | – | – | –
2 | COC(=O)COc1ccc2c(C)cc(=O)oc2c1COC(=O)[C@@]12CC[C@@](C)(C(=O)O1)C2(C)C | – | – | – | 54.5 µM | 1.22 | > 44.6 µM | – | – | –
3 | Cc1cc(=O)oc2c(CNC(=O)[C@@]34CC[C@@](C)(C(=O)O3)C4(C)C)c(OC(C)C)ccc12 | – | – | – | 25 µM | 1 | > 25 µM | – | – | –
4 | CCOc1ccc2c(C)cc(=O)oc2c1COC(=O)[C@@]12CC[C@@](C)(C(=O)O1)C2(C)C | – | – | – | 60.3 µM | 1.87 | > 32.3 µM | – | – | –
5 | Cc1cc(=O)oc2c(CN(C)C(=O)[C@@]34CC[C@@](C)(C(=O)O3)C4(C)C)c(OC(C)C)ccc12 | – | – | – | 56.6 µM | 8 | 5.66 µM | – | – | –
6 | CC(=O)c1ccc2c(c1C)[C@@H](OC(=O)[C@@]13CC[C@@](C)(C(=O)O1)C3(C)C)[C@@H](OC(=O)[C@@]13CC[C@@](C)(C(=O)O1)C3(C)C)C(C)(C)O2 | – | – | 39.6 µM | – | – | – | inactive | – | –
7 | CCOc1c(C(C)=O)ccc2c1[C@@H](OC(=O)[C@@]13CC[C@@](C)(C(=O)O1)C3(C)C)[C@@H](OC(=O)[C@@]13CC[C@@](C)(C(=O)O1)C3(C)C)C(C)(C)O2 | 0.19 µM | 208 | 39.6 µM | – | – | – | – | – | –
8 | Cc1cc(=O)oc2c(CSC(=O)[C@@]34CC[C@@](C)(C(=O)O3)C4(C)C)c(OC(C)C)ccc12 | – | – | – | 56.2 µM | 12 | 4.67 µM | – | – | –
9 | Cc1cc(=O)oc2c([C@H](COC(=O)[C@@]34CC[C@@](C)(C(=O)O3)C4(C)C)OC(=O)[C@@]34CC[C@@](C)(C(=O)O3)C4(C)C)c(OC(C)C)ccc12 | – | – | 39.2 µM | 20 µM | – | > 20 µM | inactive | 20 µM | –
10 | COc1ccc2c(C)cc(=O)oc2c1COC(=O)[C@@]12CC[C@@](C)(C(=O)O1)C2(C)C | – | – | – | 62.4 µM | 1.71 | > 36.6 µM | – | – | –
11 | Cc1cn([C@H]2CC(N=[N+]=[N-])[C@@H](CO)O2)c(=O)[nH]c1=O (single isomer, unassigned) [ZIDOVUDINE] | 0.044 µM | – | – | – | – | – | – | – | –
12 | COc1ccc(N(Cc2c(OC(C)C)ccc3c(C)cc(=O)oc23)C(=O)[C@@]23CC[C@@](C)(C(=O)O2)C3(C)C)cc1 | – | – | – | 34.7 µM | 15 | 4.69 µM | – | – | –
13 | CCc1cc(=O)c2ccc3c(c2o1)[C@@H](OC(=O)[C@@]12CC[C@@](C)(C(=O)O1)C2(C)C)[C@@H](OC(=O)[C@@]12CC[C@@](C)(C(=O)O1)C2(C)C)C(C)(C)O3 | – | – | – | 9.27 µM | – | 0.08 µM | – | 0.133 µM | 69.9
14 | Cc1cc(=O)oc2cc(OC(C)(C)[C@@H](COC(=O)[C@@]34CC[C@@](C)(C(=O)O3)C4(C)C)OC(=O)[C@@]34CC[C@@](C)(C(=O)O3)C4(C)C)ccc12 | – | – | 39.2 µM | 20 µM | – | > 20 µM | inactive | 20 µM | –
15 | Cc1cc(=O)oc2c([C@H](C)OC(=O)[C@@]34CC[C@@](C)(C(=O)O3)C4(C)C)c(OC(C)C)ccc12 | – | – | 56.5 µM | 20 µM | – | > 20 µM | inactive | 20 µM | –
